Laboratory results reported in ChEMBL document CHEMBL1132244, “Benzodiazepine receptor ligands. 4. Synthesis and pharmacological evaluation of 3-heteroaryl-8-chloropyrazolo[5,1-c][1,2,4] benzotriazine 5-oxides” (J Med Chem, 1999).

Legend:
[1] = molecular target: T1, GABA-A receptor; anion channel (Bos taurus) (UniProt P10063+P08220+P20237+P08219+P10064+P22300); test: Percentage inhibition of [3H]Ro-151788 binding to GABA-A benzodiazepine receptor in bovine brain membrane at 10 uM; type: cell membranes
How it was run: (§1)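 Washed bovine cerebral cortex membranes, with endogenous GABA removed by Triton X-100/37 °C washes, incubated with ~0.2 nM [3H]Ro15-1788 (Kd 0.60 nM) in 50 mM Tris-citrate pH 7.4 for 90 min at 0 °C, then filtered. Nonspecific binding defined with 10 μM diazepam. Screening at 10 μM; Ki from IC50 by Cheng–Prusoff; five determinations, mean ± SEM.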

[2] = tested on: Mus musculus; test: Muscle relaxant effect measured by rotarod test at 300 mg/Kg dose in mice; type: functional
How it was run: (§2)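 Motor coordination on the rota rod in male Swiss-Webster mice (22–26 g) after oral dosing in 1% CMC (10 mL/kg), tested 30 min post-dose. Student's t-test.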

[3] = tested on: Mus musculus; test: Muscle relaxant effect measured by rotarod test at 100 mg/Kg dose in mice; type: functional; how it was run: as §2
[4] = tested on: Mus musculus; test: (§3) Anticonvulsant activity against MES-induced hindlimb extension at 100 mg/kg dose; type: organism-based; design: dose 100 mg/kg; details: in vivo
How it was run: (§4)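 Male Swiss-Webster mice (22–26 g) received drug in 1% CMC (10 mL/kg) 30 min before maximal electroshock through transcorneal electrodes (40 mA, 50 Hz, 0.2 s). The end point was tonic hindlimb extension, and lethality was also noted. The incidence of non-convulsing mice was analysed by χ² test.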

[5] = tested on: Mus musculus; test: (§5) Anticonvulsant activity against MES-induced hindlimb extension at 30 mg/kg dose; type: ADME, organism-based; design: dose 30 mg/kg; details: in vivo; how it was run: as §4
[6] = tested on: Mus musculus; test: Antianxiety activity was measured based on light/dark box thus calculated % time in light of mice at 100 mg/kg dose; type: functional
How it was run: (§6)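 Male Swiss-Webster mice, 22–26 g, dosed orally with drug or 1% CMC vehicle (10 mL/kg), placed 30 min later in the centre of the lit side of a two-compartment light/dark box (60-W bulb 400 mm above the white floor). Time in the lit side and number of crossings counted over 5 min. Student's t-test.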

[7] = tested on: Mus musculus; test: Antianxiety activity was measured based on light/dark box thus calculated % time in light of mice at 30 mg/kg dose; type: functional; how it was run: as §6
[8] = molecular target: GABA-A receptor; anion channel; test: Displacement of [3H]Ro-151788 from GABA-A benzodiazepine receptor of bovine brain membranes; type: cell membranes, Bos taurus; how it was run: as §1
[9] = tested on: Mus musculus; test: Anticonvulsant activity against PTZ induced atacks at 100 mg/kg dose; type: functional
[10] = tested on: Mus musculus; test: Antianxiety activity was measured based on light/dark box thus calculated no of crosses of mice at 100 mg/kg dose; type: functional; how it was run: as §6
[11] = tested on: Mus musculus; test: Antianxiety activity was measured based on light/dark box thus calculated no of crosses of mice at 30 mg/kg dose; type: functional; how it was run: as §6
[12] = tested on: Mus musculus; test: Anticonvulsant activity against PTZ induced atacks at 30 mg/kg dose; type: functional
[13] = tested on: Mus musculus; test: as §3; type: functional
[14] = molecular target: T1, GABA-A receptor; anion channel (Bos taurus); test: The GABA ratio (GR) = IC50 compound + 10 uM GABA, performed in five independent experiments was calculated for the compound.; type: protein-complex assay
How it was run: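 [3H]Ro15-1788 displacement from GABA-depleted bovine cortex membranes (0.2 nM ligand, 90 min, 0 °C, Tris-citrate pH 7.4). IC50 measured without and with 10 μM GABA and the ratio taken; five independent experiments.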

[15] = tested on: Mus musculus; test: as §5; type: functional
[16] = tested on: Mus musculus; test: Anticonvulsant activity against PTZ induced attacks at 30 mg/kg dose 13d and 100 mg/kg Flumazenil; type: functional
How it was run: (§7)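 Male Swiss-Webster mice (22–26 g) received drug in 1% CMC (10 mL/kg) 30 min before the test, or flumazenil 40 min before. Pentylenetetrazole was then given at 75 mg/kg sc, and generalized tonic-clonic seizures were scored over the following 30 min. The incidence of non-convulsing mice was analysed by χ² test.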

[17] = tested on: Mus musculus; test: Muscle relaxant effect measured by rotarod test at 30 mg/kg dose 13d and 100 mg/kg Flumazenil; type: functional
[18] = tested on: Mus musculus; test: Antianxiety activity was measured based on light/dark box thus calculated % time in light of mice at 10 mg/kg dose; type: functional; how it was run: as §6
[19] = tested on: Mus musculus; test: Antianxiety activity was measured based on light/dark box thus calculated no of crosses of mice at 3 mg/kg dose; type: functional; how it was run: as §6
[20] = tested on: Mus musculus; test: Muscle relaxant effect measured by rotarod test at 30 mg/Kg dose in mice; type: functional; how it was run: as §2
[21] = tested on: Mus musculus; test: (§8) Anticonvulsant activity against MES-induced hindlimb extension at 300 mg/kg dose; type: ADME, organism-based; design: dose 300 mg/kg; details: in vivo; how it was run: as §4
[22] = tested on: Mus musculus; test: Antianxiety activity was measured based on light/dark box thus calculated no of crosses of mice at 10 mg/kg dose; type: functional; how it was run: as §6
[23] = tested on: Mus musculus; test: as §8; type: functional
[24] = tested on: Mus musculus; test: Anticonvulsant activity against PTZ induced atacks at 300 mg/kg dose; type: functional
[25] = tested on: Mus musculus; test: Antianxiety activity was measured based on light/dark box thus calculated % time in light of mice at 3 mg/kg dose; type: functional; how it was run: as §6
[26] = tested on: Mus musculus; test: Antianxiety activity was measured based on light/dark box thus calculated % time in light of mice at 100 mg/kg dose Flumazenil and 1 mg/kg Diazepam; type: functional
[27] = tested on: Mus musculus; test: Antianxiety activity was measured based on light/dark box thus calculated no of crosses of mice at 100 mg/kg dose Flumazenil and 1 mg/kg Diazepam; type: functional
[28] = tested on: Mus musculus; test: Muscle relaxant effect measured by rotarod test at 100 mg/kg dose Flumazenil and 0.3 mg/kg Diazepam; type: functional
[29] = tested on: Mus musculus; test: Anticonvulsant activity against PTZ induced atacks at 100 mg/kg dose Flumazenil and 0.3 mg/kg Diazepam; type: functional; how it was run: as §7
[30] = tested on: Mus musculus; test: Anticonvulsant activity against PTZ induced seizures in mice at 100 mg/kg dose with 0.3 mg/kg Diazepam; type: functional
[31] = tested on: Mus musculus; test: Antianxiolytic activity in mice as percent time in light of light/dark box at 100 mg/kg 13c and 1 mg/kg Diazepam; type: functional
[32] = tested on: Mus musculus; test: Muscle relaxant effect in rotarod test at 100 mg/kg 13c and 1 mg/kg Diazepam; type: functional
[33] = tested on: Mus musculus; test: Antianxiolytic activity in mice as no of crosses on light/dark box at 100 mg/kg 13c and 1 mg/kg Diazepam; type: functional
[34] = tested on: Mus musculus; test: Muscle relaxant effect in rotarod test at 100 mg/kg 13c and 0.3 mg/kg Diazepam; type: functional
[35] = tested on: Mus musculus; test: Anticonvulsant activity against PTZ induced seizures at 100 mg/kg dose with 1 mg/kg Diazepam; type: functional
[36] = species on record: Mus musculus; test: Antianxiety activity was measured based on light/dark box thus calculated no of crosses of mice; type: functional
[37] = species on record: Mus musculus; test: Muscle relaxant effect measured by rotarod test; type: functional
[38] = species on record: Mus musculus; test: Antianxiety activity was measured based on light/dark box thus calculated % time in light of mice; type: functional
[39] = species on record: Mus musculus; test: Anticonvulsant activity against PTZ induced atacks; type: functional; how it was run: as §7

SMILES: C/C(=N\C(=O)c1cnn2c1n[n+]([O-])c1ccc(Cl)cc12)N(C)C
- inhibition [1]: 58.5%

SMILES: CCOC(=O)c1cnn2c1n[n+]([O-])c1ccc(Cl)cc12
- inhibition [1]: 99.8%
- No. of falls [2]: 0.33
- No. of falls [3]: 0.5
- Lethality [4]: 0%
- Lethality [5]: 22.2%
- Time in flight [6]: 124.6%
- Time in flight [7]: 106.2%
- Ki [8]: 35 nM
- Atttacks [9]: 28.1%
- No. of crosses [10]: 15.2
- No. of crosses [11]: 19.1
- Atttacks [12]: 15%
- Extension [13]: 0%
- GR [14]: 1.91
- Extension [15]: 0%

SMILES: CC(C)(C)OC(=O)Nc1cnn2c1n[n+]([O-])c1ccc(Cl)cc12
- inhibition [1]: 0%

SMILES: CCOC(=O)c1ncn2c1CN(C)C(=O)c1cc(F)ccc1-2.[O-][n+]1nc2c(-c3ccsc3)cnn2c2cc(Cl)ccc21
- Attacks [16]: 36.4%
- No. of falls [17]: 0.64

SMILES: O=CNC(=O)c1cnn2c1n[n+]([O-])c1ccc(Cl)cc12
- inhibition [1]: 85.5%
- Ki [8]: 844 nM
- Ratio [14]: 2.07

SMILES: Nc1cnn2c1n[n+]([O-])c1ccc(Cl)cc12
- inhibition [1]: 33.9%

SMILES: [O-][n+]1nc2c(-c3cccs3)cnn2c2cc(Cl)ccc21
- Time in flight [18]: 122.2%
- inhibition [1]: 82%
- No. of falls [2]: 0.2
- No. of falls [3]: 0.08
- Lethality [4]: 20%
- Lethality [5]: 18.2%
- Time in flight [6]: 114.5%
- No. of crosses [19]: 15
- No. of falls [20]: 0
- Lethality [21]: 8.3%
- No. of crosses [22]: 20
- Time in flight [7]: 11.5%
- Ki [8]: 10.3 nM
- Atttacks [9]: 16.6%
- Extension [23]: 0%
- No. of crosses [10]: 18.4
- No. of crosses [11]: 17.6
- Atttacks [24]: 12.5%
- Atttacks [12]: 10%
- Extension [13]: 0%
- GR [14]: 1.54
- Extension [15]: 0%
- Time in flight [25]: 88.9%

SMILES: CN(C)/C=N/C(=O)c1cnn2c1n[n+]([O-])c1ccc(Cl)cc12
- inhibition [1]: 48.9%

SMILES: CCOC(=O)c1ncn2c1CN(C)C(=O)c1cc(F)ccc1-2.CN1C(=O)CN=C(c2ccccc2)c2cc(Cl)ccc21
- Time in flight [26]: 104.1%
- No. of crosses [27]: 18.6
- No. of falls [28]: 0.46
- Atttacks [29]: 14.2%

SMILES: CN1C(=O)CN=C(c2ccccc2)c2cc(Cl)ccc21.[O-][n+]1nc2c(-c3cccs3)cnn2c2cc(Cl)ccc21
- Atttacks [30]: 50%
- Time in flight [31]: 130.9%
- No. of falls [32]: 0.17
- No. of crosses [33]: 26.6
- No. of falls [34]: 0.5
- Atttacks [35]: 100%

SMILES: CCOC(=O)c1ncn2c1CN(C)C(=O)c1cc(F)ccc1-2 [FLUMAZENIL]
- No. of crosses [36]: 15.2
- No. of falls [37]: 0.4
- Time in flight [38]: 114.8%
- Attacks [39]: 0%
